As a reminder, the IC50 is the midpoint of a concentration-inhibition curve. The low end stands for higher potency, the high end for lower potency. The term Ki denotes the dissociation constant of the complex between target and ligand, obtained from inhibition or displacement. High values mean lower affinity, low ones higher affinity. One may read the inhibition as the change of the read-out against control, counted positive when it falls. Read a low inhibition as little suppression.

For one assay, the target named is Chymotrypsinogen B (Homo sapiens, UniProt P17538). Kind of assay: Inhibition of chymotrypsin. A digest of the protocol: (§1)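 HPLC-based activity assay with substrate S0120 at 400 µM. Enzyme levels: papain 4.5 µM, chymotrypsin 0.45 µM, trypsin 0.23 µM. IC50 determined from HPLC measurements.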
Sequence of Chymotrypsinogen B (P17538 34-164 limits assumed, other chains not shown): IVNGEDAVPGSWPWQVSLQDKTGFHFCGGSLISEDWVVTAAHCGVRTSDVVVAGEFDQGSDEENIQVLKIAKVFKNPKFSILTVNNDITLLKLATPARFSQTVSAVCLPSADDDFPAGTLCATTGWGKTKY
Sequence of Chymotrypsinogen B (P17538 167-263 limits assumed, other chains not shown): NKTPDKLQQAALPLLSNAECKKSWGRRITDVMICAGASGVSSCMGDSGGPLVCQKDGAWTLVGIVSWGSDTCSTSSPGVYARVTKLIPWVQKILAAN
Molecule `NC(=O)c1ccc2c(c1)C(=O)C(=O)N2Cc1ccc2ccccc2c1` showed an IC50 of 34 µM.

The target in the next assay is T1, Papain (Carica papaya, UniProt P00784).
T1 sequence (P00784 whole entry): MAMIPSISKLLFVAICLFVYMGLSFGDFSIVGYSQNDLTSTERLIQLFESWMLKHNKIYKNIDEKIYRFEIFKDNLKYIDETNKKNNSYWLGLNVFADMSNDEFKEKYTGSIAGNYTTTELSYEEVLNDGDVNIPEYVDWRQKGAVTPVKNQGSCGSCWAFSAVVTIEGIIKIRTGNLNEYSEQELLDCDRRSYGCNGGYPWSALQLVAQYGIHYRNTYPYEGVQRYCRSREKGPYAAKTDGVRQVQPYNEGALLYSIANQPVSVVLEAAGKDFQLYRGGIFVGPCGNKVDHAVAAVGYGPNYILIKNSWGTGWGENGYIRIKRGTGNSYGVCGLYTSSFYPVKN
The assay is described as follows: Inhibition of papain. A digest of the protocol: as §1
In turn, `NC(=O)c1ccc2c(c1)C(=O)C(=O)N2Cc1ccc2ccccc2c1` gave an IC50 of 11 µM. In other words, the double-digit micromolar range.

Another assay addresses Trypsin (Homo sapiens, UniProt P07477+P07478+P35030). The assay is described as follows: Inhibition of trypsin. The class given is protein assay. The method, boiled down:
as §1
For the molecule `NC(=O)c1ccc2c(c1)C(=O)C(=O)N2Cc1ccc2ccccc2c1`, the IC50 was 352 µM.

Another assay concerns the target T2, Human rhinovirus A protease (Human rhinovirus sp., UniProt Q4U254).
T2 sequence (Q4U254 whole entry): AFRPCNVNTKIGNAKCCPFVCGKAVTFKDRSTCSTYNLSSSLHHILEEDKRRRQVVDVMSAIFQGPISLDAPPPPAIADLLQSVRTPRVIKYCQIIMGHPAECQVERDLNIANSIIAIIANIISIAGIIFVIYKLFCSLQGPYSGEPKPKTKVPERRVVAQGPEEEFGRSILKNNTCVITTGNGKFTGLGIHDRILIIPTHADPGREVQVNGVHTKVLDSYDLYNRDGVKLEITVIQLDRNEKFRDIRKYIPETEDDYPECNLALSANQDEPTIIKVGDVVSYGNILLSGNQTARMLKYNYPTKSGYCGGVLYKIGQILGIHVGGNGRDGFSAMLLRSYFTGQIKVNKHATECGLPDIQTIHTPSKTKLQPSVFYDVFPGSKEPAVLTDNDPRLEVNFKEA
Kind of assay: Inhibition of human rhinovirus 14 3C protease. Details: species or system rhinovirus B14.
With `NC(=O)c1ccc2c(c1)C(=O)C(=O)N2Cc1ccc2ccccc2c1`, inhibition was half-maximal at 0.004 µM (IC50).

The target of another assay is Replicase polyprotein 1a (Severe acute respiratory syndrome-related coronavirus, UniProt P0C6U8). Kind of assay: Inhibition of SARS CoV 3C-like protease.
`O=C1C(=O)N(Cc2ccccc2)c2ccc(I)cc21` showed an IC50 of 50 µM and a Ki of 50 µM.

`CN1C(=O)C(=O)c2cc(C(N)=O)ccc21` showed a half-maximal inhibitory concentration (IC50) of 71 µM and a Ki of 71 µM.

Turning to `NC(=O)c1ccc2c(c1)C(=O)C(=O)N2Cc1ccccc1`, inhibition was half-maximal at 12.5 µM (IC50).

In a further assay the target is Replicase polyprotein 1a (Severe acute respiratory syndrome-related coronavirus) (UniProt P0C6U8). The assay is described as follows: Inhibition of SARS CoV 3C-like protease at 100 uM.
In turn, `CCCCN1C(=O)C(=O)c2cc(C(=O)OC)ccc21` yielded an inhibition of less than 25%. Same read-out and setting: the value for `NC(=O)c1ccc2c(c1)C(=O)C(=O)N2` was less than 25%. Still for that read-out and setting: the value for `COC(=O)c1ccc2c(c1)C(=O)C(=O)N2C` was less than 25%.

With `O=C1Nc2ccc(I)cc2C1=O`, the inhibition was less than 25%. The same measure, in the same setting: the value for `CCCN1C(=O)C(=O)c2cc(C(=O)OC)ccc21` was less than 25%. `CCCCN1C(=O)C(=O)c2cc(C(=O)O)ccc21` showed an inhibition of less than 25%. `CCCN1C(=O)C(=O)c2cc(C(=O)O)ccc21`: the inhibition is less than 25%. The molecule `COC(=O)c1ccc2c(c1)C(=O)C(=O)N2Cc1ccc2ccccc2c1` showed an inhibition of less than 25%. The molecule `CCCN1C(=O)C(=O)c2cc(I)ccc21` displayed an inhibition of 25%. `COC(=O)c1ccc2c(c1)C(=O)C(=O)N2Cc1ccccc1` returned an inhibition of less than 25%. As to `CN1C(=O)C(=O)c2cc(I)ccc21`, the inhibition is less than 25%. Regarding `O=C(O)c1ccc2c(c1)C(=O)C(=O)N2Cc1ccccc1`, the inhibition is less than 25%. Still for that read-out and setting: the value for `O=C1Nc2ccc(C(=O)O)cc2C1=O` was less than 25%. The same measure, in the same setting: the value for `O=C(O)c1ccc2c(c1)C(=O)C(=O)N2Cc1ccc2ccccc2c1` was 46%. `CN1C(=O)C(=O)c2cc(C(=O)O)ccc21` showed an inhibition of less than 25%.

(Values after ChEMBL document CHEMBL1148529, “Isatin compounds as noncovalent SARS coronavirus 3C-like protease inhibitors” (J Med Chem, 2006).)
